According to ChEMBL document CHEMBL3351675, “Novel benzenesulfonylureas containing thiophenylpyrazoline moiety as potential antidiabetic and anticancer agents” (Bioorg Med Chem Lett, 2014):
The source made the active and inactive calls. The rule behind the calls is not given here.

Legend:
SK-MEL-5 = assay: Anticancer activity against human SK-MEL-5 cells assessed as cell growth level at 10 uM after 48 hrs by sulforhodamine B assay; type: functional
[1] = Anticancer activity against human UACC257 cells assessed as cell growth level at 10 uM after 48 hrs by sulforhodamine B assay; type: functional, UACC-257
[2] = Anticancer activity against human UACC62 cells assessed as cell growth level at 10 uM after 48 hrs by sulforhodamine B assay; type: functional, UACC-62
[3] = Anticancer activity against human OVCAR3 cells assessed as cell growth level at 10 uM after 48 hrs by sulforhodamine B assay; type: functional, OVCAR-3
[4] = Anticancer activity against human OVCAR4 cells assessed as cell growth level at 10 uM after 48 hrs by sulforhodamine B assay; type: functional, OVCAR-4
[5] = Anticancer activity against human OVCAR5 cells assessed as cell growth level at 10 uM after 48 hrs by sulforhodamine B assay; type: functional, OVCAR-5
[6] = Anticancer activity against human OVCAR8 cells assessed as cell growth level at 10 uM after 48 hrs by sulforhodamine B assay; type: functional, OVCAR-8
[7] = Anticancer activity against human SKOV3 cells assessed as cell growth level at 10 uM after 48 hrs by sulforhodamine B assay; type: functional, SK-OV-3
786-0 = assay: Anticancer activity against human 786-0 cells assessed as cell growth level at 10 uM after 48 hrs by sulforhodamine B assay; type: functional
ACHN = assay: Anticancer activity against human ACHN cells assessed as cell growth level at 10 uM after 48 hrs by sulforhodamine B assay; type: functional
SN12C = assay: Anticancer activity against human SN12C cells assessed as cell growth level at 10 uM after 48 hrs by sulforhodamine B assay; type: functional
[8] = Anticancer activity against human UO31 cells assessed as cell growth level at 10 uM after 48 hrs by sulforhodamine B assay; type: functional, UO-31
[9] = Anticancer activity against human PC3 cells assessed as cell growth level at 10 uM after 48 hrs by sulforhodamine B assay; type: functional, PC-3
MCF7 = assay: Anticancer activity against human MCF7 cells assessed as cell growth level at 10 uM after 48 hrs by sulforhodamine B assay; type: functional
[10] = Anticancer activity against human Hs 578T cells assessed as cell growth level at 10 uM after 48 hrs by sulforhodamine B assay; type: functional
[11] = Anticancer activity against human BT549 cells assessed as cell growth level at 10 uM after 48 hrs by sulforhodamine B assay; type: functional, BT-549
T47D = assay: Anticancer activity against human T47D cells assessed as cell growth level at 10 uM after 48 hrs by sulforhodamine B assay; type: functional
[12] = Anticancer activity against human NCI60 cells assessed as cell growth level at 10 uM after 48 hrs by sulforhodamine B assay; type: functional
Rattus norvegicus = assay: Antidiabetic activity in overnight fasted Wistar rat assessed as reduction in plasma glucose level at 30 mg/kg, po by oral glucose tolerance test; type: functional, organism-based; parameters: dose 30 mg/kg
Procedure, shortened: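 Normal Wistar rats were given a glucose load by the oral glucose tolerance method, and plasma glucose rise was followed after oral test dosing. Glibenclamide was the reference drug. Data are mean ± SEM of six observations versus control, analysed by one-way ANOVA with Dunnett test (p < 0.05, p < 0.01).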

CCRF-CEM = assay: Anticancer activity against human CCRF-CEM cells assessed as cell growth level at 10 uM after 48 hrs by sulforhodamine B assay; type: functional
HL-60(TB) = assay: Anticancer activity against human HL-60(TB) cells assessed as cell growth level at 10 uM after 48 hrs by sulforhodamine B assay; type: functional
K562 = assay: Anticancer activity against human K562 cells assessed as cell growth level at 10 uM after 48 hrs by sulforhodamine B assay; type: functional
[13] = Anticancer activity against human MOLT4 cells assessed as cell growth level at 10 uM after 48 hrs by sulforhodamine B assay; type: functional, MOLT-4
A549 = assay: Anticancer activity against human A549/ATCC cells assessed as cell growth level at 10 uM after 48 hrs by sulforhodamine B assay; type: functional
[14] = Anticancer activity against human HOP92 cells assessed as cell growth level at 10 uM after 48 hrs by sulforhodamine B assay; type: functional, HOP-92
NCI-H226 = assay: Anticancer activity against human NCI-H226 cells assessed as cell growth level at 10 uM after 48 hrs by sulforhodamine B assay; type: functional
NCI-H322M = assay: Anticancer activity against human NCI-H322M cells assessed as cell growth level at 10 uM after 48 hrs by sulforhodamine B assay; type: functional
NCI-H522 = assay: Anticancer activity against human NCI-H522 cells assessed as cell growth level at 10 uM after 48 hrs by sulforhodamine B assay; type: functional
[15] = Anticancer activity against human COLO205 cells assessed as cell growth level at 10 uM after 48 hrs by sulforhodamine B assay; type: functional, COLO 205
[16] = Anticancer activity against human HCC2998 cells assessed as cell growth level at 10 uM after 48 hrs by sulforhodamine B assay; type: functional, HCC 2998
[17] = Anticancer activity against human HCT116 cells assessed as cell growth level at 10 uM after 48 hrs by sulforhodamine B assay; type: functional, HCT-116
HT-29 = assay: Anticancer activity against human HT-29 cells assessed as cell growth level at 10 uM after 48 hrs by sulforhodamine B assay; type: functional
KM12 = assay: Anticancer activity against human KM12 cells assessed as cell growth level at 10 uM after 48 hrs by sulforhodamine B assay; type: functional
SW-620 = assay: Anticancer activity against human SW620 cells assessed as cell growth level at 10 uM after 48 hrs by sulforhodamine B assay; type: functional
[18] = Anticancer activity against human SF295 cells assessed as cell growth level at 10 uM after 48 hrs by sulforhodamine B assay; type: functional, SF-295
[19] = Anticancer activity against human SF539 cells assessed as cell growth level at 10 uM after 48 hrs by sulforhodamine B assay; type: functional, SF-539
SNB-19 = assay: Anticancer activity against human SNB19 cells assessed as cell growth level at 10 uM after 48 hrs by sulforhodamine B assay; type: functional
SNB-75 = assay: Anticancer activity against human SNB75 cells assessed as cell growth level at 10 uM after 48 hrs by sulforhodamine B assay; type: functional
[20] = Anticancer activity against human LOXIMVI cells assessed as cell growth level at 10 uM after 48 hrs by sulforhodamine B assay; type: functional, LOX IMVI
Malme-3M = assay: Anticancer activity against human MALME-3M cells assessed as cell growth level at 10 uM after 48 hrs by sulforhodamine B assay; type: functional
M14 = assay: Anticancer activity against human M14 cells assessed as cell growth level at 10 uM after 48 hrs by sulforhodamine B assay; type: functional
MDA-MB-435 = assay: Anticancer activity against human MDA-MB-435 cells assessed as cell growth level at 10 uM after 48 hrs by sulforhodamine B assay; type: functional
SK-MEL-28 = assay: Anticancer activity against human SK-MEL-28 cells assessed as cell growth level at 10 uM after 48 hrs by sulforhodamine B assay; type: functional
[21] = biological target: Peroxisome proliferator-activated receptor gamma (Mus musculus) (UniProt P37238); assay: Transactivation of PPARgamma (mouse) expressed in 3T3-L1 cells incubated for 24 hrs by luciferase reporter gene assay relative to rosiglitazone
Peroxisome proliferator-activated receptor gamma (Mus musculus), sequence (P37238 whole entry, looked up): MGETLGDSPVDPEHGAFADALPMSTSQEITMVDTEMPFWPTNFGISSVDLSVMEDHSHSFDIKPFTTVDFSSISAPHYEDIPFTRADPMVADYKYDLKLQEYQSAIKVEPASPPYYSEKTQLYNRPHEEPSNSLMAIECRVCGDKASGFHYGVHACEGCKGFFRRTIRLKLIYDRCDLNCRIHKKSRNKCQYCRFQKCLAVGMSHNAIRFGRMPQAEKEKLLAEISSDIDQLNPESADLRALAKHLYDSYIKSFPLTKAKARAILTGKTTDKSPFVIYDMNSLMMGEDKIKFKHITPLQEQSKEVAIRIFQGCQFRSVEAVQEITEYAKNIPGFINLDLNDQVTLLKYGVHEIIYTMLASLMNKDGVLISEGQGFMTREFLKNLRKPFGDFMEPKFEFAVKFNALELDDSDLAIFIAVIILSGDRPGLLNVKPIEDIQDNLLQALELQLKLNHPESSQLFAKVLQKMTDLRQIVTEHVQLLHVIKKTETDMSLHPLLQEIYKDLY

Work on `Cc1ccc(NC(=O)NS(=O)(=O)c2ccc(N3N=C(c4cccs4)CC3c3ccc(C)s3)cc2)cc1` (stereo not drawn) yielded an Activity (SK-MEL-5) of 47.78%, an Activity [1] of 61.42% and an Activity [2] of 40.91%. The Activity [3] was 98.17%, the Activity [4] was 106.4% and the Activity [5] was 114.78%. It also gave an Activity [6] of 99.82%, an Activity [7] of 78.27% and an Activity (786-0) of 103.79%. It also gave an Activity (ACHN) of 96.6%, an Activity (SN12C) of 111.21% and an Activity [8] of 85.69%. It also gave an Activity [9] of 86.34%, an Activity (MCF7) of 97.09% and an Activity [10] of 96.05%. The Activity [11] was 74.25%, the Activity (T47D) was 78.79% and the Activity [12] was 89.29%. The inhibition (Rattus norvegicus) was “Active”, the Activity (CCRF-CEM) was 87.89% and the Activity (HL-60(TB)) was 126.37%. For the same compound, the Activity (K562) was 113.81%, the Activity [13] was 94.41% and the Activity (A549) was 101.55%. For the same compound, the Activity [14] was 84.91%, the Activity (NCI-H226) was 110.48% and the Activity (NCI-H322M) was 103.57%. For the same compound, the Activity (NCI-H522) was 91.51%, the Activity [15] was -54.62% and the Activity [16] was 108.61%. The Activity [17] was 85.12%, the Activity (HT-29) was 127.85% and the Activity (KM12) was 97.36%. It also gave an Activity (SW-620) of 106.34%, an Activity [18] of 100.07% and an Activity [19] of 98.31%. The Activity (SNB-19) was 108.18%, the Activity (SNB-75) was 93.74% and the Activity [20] was 99.74%. For the same compound, the Activity (Malme-3M) was 40.64%, the Activity (M14) was 58.39% and the Activity (MDA-MB-435) was 61.95%. The Activity (SK-MEL-28) was 47.8% and the Activity [21] was “inactive”.

In the case of `COc1ccc(NC(=O)NS(=O)(=O)c2ccc(N3N=C(c4cccs4)CC3c3ccc(C)s3)cc2)cc1` (stereo not drawn), the Activity (SK-MEL-5) is reported as 48.27%, the Activity [1] is reported as 49.98% and the Activity [2] is reported as 31%. It also gave an Activity [3] of 106.38%, an Activity [4] of 102.84% and an Activity [5] of 113.48%. The Activity [6] was 106.9%, the Activity [7] was 82.55% and the Activity (786-0) was 100.87%. The Activity (ACHN) was 93.16%, the Activity (SN12C) was 111.79% and the Activity [8] was 87.18%. For the same compound, the Activity [9] was 96.33%, the Activity (MCF7) was 99.04% and the Activity [10] was 97.52%. The Activity [11] was 116.23%, the Activity (T47D) was 85.68% and the Activity [12] was 87.76%. The inhibition (Rattus norvegicus) was “Active”, the Activity (CCRF-CEM) was 88.12% and the Activity (HL-60(TB)) was 102.86%. The Activity (K562) was 111.39%, the Activity [13] was 94.7% and the Activity (A549) was 5.45%. The Activity [14] was 87.06%, the Activity (NCI-H226) was 110.15% and the Activity (NCI-H322M) was 102.37%. The Activity (NCI-H522) was 87.33%, the Activity [15] was -63.47% and the Activity [16] was 111.31%. It also gave an Activity [17] of 98.77%, an Activity (HT-29) of 119.52% and an Activity (KM12) of 98.51%. For the same compound, the Activity (SW-620) was 107.16%, the Activity [18] was 104.7% and the Activity [19] was 104.31%. For the same compound, the Activity (SNB-19) was 103.16%, the Activity (SNB-75) was 99.87% and the Activity [20] was 96.81%. For the same compound, the Activity (Malme-3M) was 31.15%, the Activity (M14) was 52.12% and the Activity (MDA-MB-435) was 52.3%. The Activity (SK-MEL-28) was 48.3% and the Activity [21] was “inactive”.
